Molecular target: T1, recombinant mouse Nape-pld (Mus musculus, UniProt Q8BH82)
T1 sequence (Q8BH82 1-396): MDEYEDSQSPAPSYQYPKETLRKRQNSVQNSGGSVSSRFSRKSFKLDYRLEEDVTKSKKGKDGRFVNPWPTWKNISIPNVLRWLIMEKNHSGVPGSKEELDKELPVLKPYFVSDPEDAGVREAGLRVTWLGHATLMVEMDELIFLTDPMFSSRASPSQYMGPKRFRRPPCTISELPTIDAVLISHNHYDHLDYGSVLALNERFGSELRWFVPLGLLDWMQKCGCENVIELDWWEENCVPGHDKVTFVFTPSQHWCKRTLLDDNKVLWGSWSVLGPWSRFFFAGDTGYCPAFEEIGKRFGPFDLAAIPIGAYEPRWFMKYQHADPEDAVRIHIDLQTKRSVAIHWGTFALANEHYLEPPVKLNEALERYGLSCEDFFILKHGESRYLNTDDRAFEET
Assay: VU534 competition assays with compounds known to bind Nape-pld
Format: biochemical
Details: for Effect on Nape-pld activity (compound alone): in presence of 0.4% NOG, 100 μM PE, 1 mM DCA
In short: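 Enzyme (final 0.4 μg, 50 mM Tris, 0.4% N-octylglucoside) was preincubated with vehicle or a competitor for 30 min: dioleoyl-PE 100 μM, deoxycholic acid 1 mM, bithionol 3 μM or LEI-401 30 μM. Alternatively, 15 μM of an analog was used for 5 min. Graded test compound followed for 60 min, then flame-NAPE (0.5 μM) plus N-oleoyl-PE (9.5 μM). The 5-min fluorescence change was normalized to vehicle, 0 μM.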

## C[C@H](CCC(=O)O)[C@H]1CC[C@H]2[C@@H]3CC[C@@H]4C[C@H](O)CC[C@]4(C)[C@H]3C[C@H](O)[C@]12C [DCA, deoxycholic acid]
  Effect on Nape-pld activity (compound alone): slight, but nonsignificant trend for inhibition

## CCCCCCCC/C=C\CCCCCCCC(=O)OC[C@H](COP(=O)(O)OCCN)OC(=O)CCCCCCC/C=C\CCCCCCCC [PE, dioleoylphosphatidylethanolamine]
  Effect on Nape-pld activity (compound alone): slight, but nonsignificant trend for inhibition

## O=C(NCC1CC1)c1cc(N2CC[C@H](O)C2)nc(N2CCC[C@@H](c3ccccc3)C2)n1 [LEI-401]
Graded concentrations of LEI-401 or VU233, flame-NAPE (Figure S5)
  Effect on ability of 5 μM VU534 to activate Nape-pld: reduced the ability of 5 μM VU534 to activate Nape-pld in a concentration-dependent manner

— PMC10443532 (ACS Chemical Biology, 2023)
